Calls of active or inactive are those of the source. The calls are words filed in the database; no cut-off is given here.
Tests used:
[1] = system: Bacillus subtilis; assay: Induction of pbpI gene expression in Bacillus subtilis at 1 ug/ml by microarray analysis relative to untreated control; format: functional
Summary of the method: (§1)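 B. subtilis cells harvested 10 min after antibiotic addition. Pellets were snap-frozen in liquid nitrogen, then RNA was prepared for microarray hybridization. Fold induction is taken against untreated control cells.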

[2] = system: Bacillus subtilis; assay: Induction of sigX gene expression in Bacillus subtilis by real-time RT-PCR; format: functional
Summary of the method: (§2)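 Transcript levels measured by one-step real-time RT-PCR with SYBR green detection. Fold change is given as mean ± standard deviation of two independent experiments.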

[3] = system: Bacillus subtilis; assay: Induction of sigM gene expression in Bacillus subtilis by real-time RT-PCR; format: functional; summary of the method: as §2
[4] = system: Bacillus subtilis; assay: Induction of ylxW gene expression in Bacillus subtilis at 1 ug/ml by microarray analysis relative to untreated control; format: functional; summary of the method: as §1
[5] = system: Bacillus subtilis; assay: Induction of yfnI gene expression in Bacillus subtilis at 1 ug/ml by microarray analysis relative to untreated control; format: functional; summary of the method: as §1
[6] = system: Bacillus subtilis; assay: Induction of sigW gene expression in Bacillus subtilis by real-time RT-PCR; format: functional; summary of the method: as §2
[7] = system: Bacillus subtilis; assay: Induction of yqjL gene expression in Bacillus subtilis at 1 ug/ml by microarray analysis relative to untreated control; format: functional; summary of the method: as §1
[8] = system: Bacillus subtilis; assay: Induction of sigV-yrhM gene expression in Bacillus subtilis at 1 ug/ml by microarray analysis relative to untreated control; format: functional; summary of the method: as §1
[9] = system: Bacillus subtilis; assay: Induction of sigM-yhdLK gene expression in Bacillus subtilis at 1 ug/ml by microarray analysis relative to untreated control; format: functional; summary of the method: as §1
[10] = system: Bacillus subtilis; assay: Induction of yqiG gene expression in Bacillus subtilis at 1 ug/ml by microarray analysis relative to untreated control; format: functional; summary of the method: as §1
[11] = system: Bacillus subtilis; assay: Induction of ypuD gene expression in Bacillus subtilis at 1 ug/ml by microarray analysis relative to untreated control; format: functional; summary of the method: as §1
[12] = system: Bacillus subtilis; assay: Induction of ylaC gene expression in Bacillus subtilis by real-time RT-PCR; format: functional; summary of the method: as §2
[13] = system: Bacillus subtilis; assay: Induction of yppC gene expression in Bacillus subtilis at 1 ug/ml by microarray analysis relative to untreated control; format: functional; summary of the method: as §1
[14] = system: Bacillus subtilis; assay: Induction of sigY gene expression in Bacillus subtilis by real-time RT-PCR; format: functional; summary of the method: as §2
[15] = system: Bacillus subtilis; assay: Induction of liaIH gene expression in Bacillus subtilis at 1 ug/ml by microarray analysis relative to untreated control; format: functional; summary of the method: as §1
[16] = system: Bacillus subtilis; assay: Induction of ycgRQ gene expression in Bacillus subtilis at 1 ug/ml by microarray analysis relative to untreated control; format: functional; summary of the method: as §1
[17] = system: Bacillus subtilis; assay: Induction of radC gene expression in Bacillus subtilis at 1 ug/ml by microarray analysis relative to untreated control; format: functional; summary of the method: as §1
[18] = system: Bacillus subtilis; assay: Induction of yrhH gene expression in Bacillus subtilis at 1 ug/ml by microarray analysis relative to untreated control; format: functional; summary of the method: as §1
[19] = system: Bacillus subtilis; assay: Induction of ywnJ gene expression in Bacillus subtilis at 1 ug/ml by microarray analysis relative to untreated control; format: functional; summary of the method: as §1
[20] = system: Bacillus subtilis; assay: Induction of rodA gene expression in Bacillus subtilis at 1 ug/ml by microarray analysis relative to untreated control; format: functional; summary of the method: as §1
[21] = system: Bacillus subtilis; assay: Induction of liaH gene expression in Bacillus subtilis by real-time RT-PCR; format: functional; summary of the method: as §2
[22] = system: Bacillus subtilis; assay: Induction of yoxD gene expression in Bacillus subtilis at 1 ug/ml by microarray analysis relative to untreated control; format: functional; summary of the method: as §1
[23] = system: Bacillus subtilis; assay: Induction of gerAAABAC gene expression in Bacillus subtilis at 1 ug/ml by microarray analysis relative to untreated control; format: functional; summary of the method: as §1
[24] = system: Bacillus subtilis; assay: Induction of ypbG gene expression in Bacillus subtilis at 1 ug/ml by microarray analysis relative to untreated control; format: functional; summary of the method: as §1
[25] = system: Bacillus subtilis; assay: Induction of bcrC gene expression in Bacillus subtilis at 1 ug/ml by microarray analysis relative to untreated control; format: functional; summary of the method: as §1
[26] = system: Bacillus subtilis; assay: Induction of ypuA gene expression in Bacillus subtilis at 1 ug/ml by microarray analysis relative to untreated control; format: functional; summary of the method: as §1
[27] = system: Bacillus subtilis; assay: Induction of yjbC-spx gene expression in Bacillus subtilis at 1 ug/ml by microarray analysis relative to untreated control; format: functional; summary of the method: as §1
[28] = system: Bacillus subtilis; assay: Induction of yjbQ gene expression in Bacillus subtilis at 1 ug/ml by microarray analysis relative to untreated control; format: functional; summary of the method: as §1
[29] = system: Bacillus subtilis; assay: Induction of ywtF gene expression in Bacillus subtilis at 1 ug/ml by microarray analysis relative to untreated control; format: functional; summary of the method: as §1
[30] = system: Bacillus subtilis; assay: Induction of promoter liaI in Bacillus subtilis at 0.5 to 2 ug/ml; format: functional, organism-based
Summary of the method: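 PliaI promoter activity read by β-galactosidase assay in strain BFS2470 (W168 liaI::pMUTIN). Antibiotic concentrations spanned 4 orders of magnitude.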

[31] = system: Bacillus subtilis; assay: Induction of yrhIJ gene expression in Bacillus subtilis at 1 ug/ml by microarray analysis relative to untreated control; format: functional; summary of the method: as §1
[32] = system: Bacillus subtilis; assay: Induction of sigV gene expression in Bacillus subtilis by real-time RT-PCR; format: functional; summary of the method: as §2
[33] = system: Bacillus subtilis; assay: Induction of yebC gene expression in Bacillus subtilis at 1 ug/ml by microarray analysis relative to untreated control; format: functional; summary of the method: as §1
[34] = system: Bacillus subtilis; assay: Induction of sms-yacKL gene expression in Bacillus subtilis at 1 ug/ml by microarray analysis relative to untreated control; format: functional; summary of the method: as §1
[35] = system: Bacillus subtilis; assay: Induction of ybeF gene expression in Bacillus subtilis at 1 ug/ml by microarray analysis relative to untreated control; format: functional; summary of the method: as §1
[36] = system: Bacillus subtilis; assay: Induction of sigZ gene expression in Bacillus subtilis by real-time RT-PCR; format: functional; summary of the method: as §2
[37] = system: Bacillus subtilis; assay: Induction of mreBH gene expression in Bacillus subtilis at 1 ug/ml by microarray analysis relative to untreated control; format: functional; summary of the method: as §1
[38] = system: Bacillus subtilis; assay: Induction of ywaC gene expression in Bacillus subtilis at 1 ug/ml by microarray analysis relative to untreated control; format: functional; summary of the method: as §1
[39] = system: Bacillus subtilis; assay: Induction of ydaH gene expression in Bacillus subtilis at 1 ug/ml by microarray analysis relative to untreated control; format: functional; summary of the method: as §1

CCCCCCCCCC(=O)N[C@@H](Cc1c[nH]c2ccccc12)C(=O)N[C@H](CC(N)=O)C(=O)N[C@@H](CC(=O)O)C(=O)N[C@@H]1C(=O)NCC(=O)N[C@@H](CCCN)C(=O)N[C@@H](CC(=O)O)C(=O)N[C@H](C)C(=O)N[C@@H](CC(=O)O)C(=O)NCC(=O)N[C@H](CO)C(=O)N[C@@H]([C@H](C)CC(=O)O)C(=O)N[C@@H](CC(=O)c2ccccc2N)C(=O)O[C@@H]1C
Activity [1]: inactive
fold change (FC) [2]: 0.8
fold change (FC) [3]: 2.4
Activity [4]: inactive
Activity [5]: inactive
fold change (FC) [6]: 1.4
fold change (FC) [7]: 3.3
Activity [8]: inactive
Activity [9]: inactive
Activity [10]: inactive
Activity [11]: inactive
fold change (FC) [12]: 1
Activity [13]: inactive
fold change (FC) [14]: 0.9
fold change (FC) [15]: 429
Activity [16]: inactive
Activity [17]: inactive
fold change (FC) [18]: 3.1
Activity [19]: inactive
Activity [20]: inactive
fold change (FC) [21]: 1170
Activity [22]: inactive
fold change (FC) [23]: 15
Activity [24]: inactive
fold change (FC) [25]: 3.3
Activity [26]: inactive
Activity [27]: inactive
Activity [28]: inactive
Activity [29]: inactive
Activity [30]: Active
Activity [31]: inactive
fold change (FC) [32]: 2.4
Activity [33]: inactive
Activity [34]: inactive
fold change (FC) [35]: 4.6
fold change (FC) [36]: 1
fold change (FC) [37]: 3.9
fold change (FC) [38]: 4.5
fold change (FC) [39]: 3.3

CC(C)CCCCCCC/C=C\CC(=O)N[C@@H](CC(N)=O)C(=O)N[C@@H]1C(=O)N2CCCC[C@@H]2C(=O)N[C@@H]([C@H](C)C(=O)O)C(=O)N[C@@H](CC(=O)O)C(=O)NCC(=O)N[C@@H](CC(=O)O)C(=O)NCC(=O)N[C@H]([C@H](C)N)C(=O)N[C@@H](C(C)C)C(=O)N2CCC[C@H]2C(=O)N[C@@H]1C [FRIULIMICIN B]
fold change (FC) [1]: 3.8
fold change (FC) [2]: 0.8
fold change (FC) [3]: 8.7
fold change (FC) [4]: 3.5
fold change (FC) [5]: 4.7
fold change (FC) [6]: 0.9
fold change (FC) [7]: 8.9
fold change (FC) [8]: 5.1
fold change (FC) [9]: 7.4
fold change (FC) [10]: 3.4
fold change (FC) [11]: 6.2
fold change (FC) [12]: 2.9
fold change (FC) [13]: 4.1
fold change (FC) [14]: 1.8
Activity [15]: inactive
fold change (FC) [16]: 5.9
fold change (FC) [17]: 6.9
fold change (FC) [18]: 8.5
fold change (FC) [19]: 4.1
fold change (FC) [20]: 3.8
fold change (FC) [21]: 0.9
fold change (FC) [22]: 3.7
Activity [23]: inactive
fold change (FC) [24]: 6.4
fold change (FC) [25]: 8.2
fold change (FC) [26]: 6.5
fold change (FC) [27]: 7.2
fold change (FC) [28]: 3.4
fold change (FC) [29]: 3.9
fold change (FC) [31]: 5.7
fold change (FC) [32]: 7.4
fold change (FC) [33]: 4.1
fold change (FC) [34]: 7.1
Activity [35]: inactive
fold change (FC) [36]: 1.2
fold change (FC) [37]: 3.1
fold change (FC) [38]: 8.7
fold change (FC) [39]: 9.1

Source: ChEMBL document CHEMBL1687728, “Daptomycin versus Friulimicin B: in-depth profiling of Bacillus subtilis cell envelope stress responses” (2009)
